Assay results: ChEMBL document CHEMBL2021920, “Design, synthesis and biological evaluation of thiazole- and indole-based derivatives for the treatment of type II diabetes” (Eur J Med Chem, 2012)
Activity calls are given as the source filed them. The rule behind the calls is not given here.

How the values were obtained:
RAW264.7 = assay: Inhibition of LPS-stimulated TNFalpha production in mouse RAW264.7 cells at […] dosed simultaneously with LPS measured 24 hrs post dose by ELISA; format: functional
In short: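 RAW 264.7 macrophages were seeded and grown for 24 h. Test agents were then added together with LPS, and cells were incubated for a further 24 h before TNF-α output was determined. Results are expressed as percent inhibition.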

Mus musculus [1] = assay: Antidiabetic effect in high-fat diet fed C57BL/6J mouse obesity model assessed as reduction in plasma total cholesterol level at 50 mg/kg, po dosed once daily measured after 8 weeks relative to untreated control; format: functional; details: 1344 h
In short: (§1)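 Obese C57BL/6J animals on a 60% fat diet were given 50 mg/kg orally each day (suspension in Tween 80/5% saline) or vehicle, n = 8 per group. After 8 weeks, heart blood was taken under anaesthesia and spun at 5,000 g for 15 min at 4 °C. Plasma glucose, TG, TC and ALT were measured on a biochemistry analyzer.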

Mus musculus [2] = assay: Antidiabetic effect in high-fat diet fed C57BL/6J mouse obesity model assessed as reduction in liver fat deposition at 50 mg/kg, po dosed once daily measured after 8 weeks by H&E staining; format: functional, organism-based; design: dose 50 mg/kg
In short: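 Livers came from high-fat-fed C57BL/6J animals that had 8 weeks of daily oral dosing at 50 mg/kg or vehicle. Tissue was fixed in 4% buffered formalin, embedded in paraffin or OCT, and serially sectioned. Sections were stained with H&E to assess fat deposition.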

[3] = molecular target: Fatty acid-binding protein, adipocyte (Mus musculus) (UniProt P04117); assay: Inhibition of mouse ap2 by fluorescent 1,8-anilino-8-naphthalene sulfonate assay; details: read-out: Ki(app)
Sequence of Fatty acid-binding protein, adipocyte (Mus musculus) (P04117 whole entry, looked up): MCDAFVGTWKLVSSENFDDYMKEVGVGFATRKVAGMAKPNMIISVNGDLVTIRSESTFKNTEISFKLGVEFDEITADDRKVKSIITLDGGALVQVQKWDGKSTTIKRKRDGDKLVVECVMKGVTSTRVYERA

Mus musculus [4] = assay: Antidiabetic effect in high-fat diet fed C57BL/6J mouse obesity model assessed as reduction in plasma alanine aminotransferase level at 50 mg/kg, po dosed once daily measured after 8 weeks relative to untreated control; format: functional; details: 1344 h; in short: as §1
Mus musculus [5] = assay: Effect on food intake in high-fat diet fed C57BL/6J mouse obesity model at 50 mg/kg, po dosed once daily measured after 8 weeks relative to untreated control; format: functional, organism-based; design: dose 50 mg/kg
In short: (§2)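 C57BL/6J animals were kept on a 60% fat diet, or on normal food, for 8 weeks. High-fat groups were dosed orally at 50 mg/kg once daily (suspension in Tween 80/5% saline) or given vehicle, n = 8 per group. Body weight and food intake were followed over the study period.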

Mus musculus [6] = assay: Antidiabetic effect in high-fat diet fed C57BL/6J mouse obesity model assessed as reduction in plasma triglyceride level at 50 mg/kg, po dosed once daily measured after 8 weeks relative to untreated control; format: functional; details: 1344 h; in short: as §1
Mus musculus [7] = assay: Antidiabetic effect in high-fat diet fed C57BL/6J mouse obesity model assessed as weight gain incidence at 50 mg/kg, po dosed once daily measured after 8 weeks relative to untreated control; format: functional; in short: as §2
Mus musculus [8] = assay: Antidiabetic effect in high-fat diet fed C57BL/6J mouse obesity model assessed as improvement in glucose metabolism level at 50 mg/kg, po dosed once daily measured after 8 weeks by glucose tolerance test; format: functional, organism-based; design: dose 50 mg/kg
In short: (§3)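 Diet-induced obese C57BL/6J animals were fed a 60% fat diet for 8 weeks, then dosed orally with 50 mg/kg daily (suspension in Tween 80 and 5% saline) or vehicle, n = 8 per group. After a 12 h fast they received either an oral glucose load of 0.5 g/kg (5% glucose) or ip insulin at 2 U/Kg in saline. Blood glucose was read by glucose meter at 0, 15, 30, 60, 90 and 120 min.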

Mus musculus [9] = assay: Antidiabetic effect in high-fat diet fed C57BL/6J mouse obesity model assessed as increase in insulin sensitivity level at 50 mg/kg, po dosed once daily measured after 8 weeks by insulin tolerance test; format: functional, organism-based; design: dose 50 mg/kg; in short: as §3
Mus musculus [10] = assay: Antidiabetic effect in high-fat diet fed C57BL/6J mouse obesity model assessed as reduction in blood glucose at 50 mg/kg, po dosed once daily measured after 8 weeks relative to untreated control; format: functional, organism-based; design: dose 50 mg/kg; in short: as §1

Compound	inhibition (INH) (RAW264.7) [%]	further results
Cc1ccccc1Cn1cc(CC(=O)O)c2ccccc21	14.29	
COc1ccc2c(c1)c(/C=C/C(=O)O)cn2Cc1ccccc1F	86.67	
O=C(O)/C=C/c1cn(Cc2ccc(F)cc2)c2ccccc12	86.78	
CC(C)c1ccc(Cn2cc(/C=C/C(=O)O)c3ccccc32)cc1	92.24	
O=C(O)CCC(=O)Nc1nc(-c2ccc(Cl)c(Cl)c2)cs1	12.38	
Cc1ccc(Cn2cc(/C=C/C(=O)O)c3ccccc32)cc1	66.56	
Cc1ccc2c(c1)c(/C=C/C(=O)O)cn2Cc1ccccc1F	11.18	
N#Cc1ccc(Cn2cc(/C=C/C(=O)O)c3ccccc32)cc1	31.46	
O=C(O)CCC(=O)Nc1nc(-c2ccc(Cl)cc2)cs1	41.22	
O=C(O)Cc1cn(Cc2ccccc2)c2ccccc12	52.17	
COc1ccc2c(c1)c(/C=C/C(=O)O)cn2Cc1ccc(F)cc1	94.28	
Cc1c(/C=C/C(=O)O)c2ccccc2n1Cc1cccc(F)c1		inhibition (RAW264.7): inactive
Cc1ccccc1Cn1cc(/C=C/C(=O)O)c2ccccc21		inhibition (RAW264.7): inactive
O=C(O)Cc1cn(Cc2ccccc2F)c2ccccc12	24.72	
O=C(O)CCC(=O)Nc1nc(-c2ccc(C(F)(F)F)cc2)cs1	12.15	
O=C(O)CCC(=O)Nc1nc(-c2ccc(F)c(F)c2)cs1	92.45	
O=C(O)CSCC(=O)Nc1nc(-c2ccc(Cl)cc2)cs1	23.45	
Cc1c(/C=C/C(=O)O)c2ccccc2n1Cc1ccccc1F	93.27	
COc1ccc(-c2csc(NC(=O)CCC(=O)O)n2)cc1		inhibition (RAW264.7): inactive
CCc1c(-c2ccccc2)c(-c2ccccc2)nn1-c1ccccc1-c1cccc(OCC(=O)O)c1	85.13	

Compound	inhibition (INH) (RAW264.7) [%]	further results
O=C(O)CCC(=O)Nc1nc(-c2ccc(F)cc2)cs1	27.24	
O=C(O)/C=C/c1cn(Cc2ccc([N+](=O)[O-])cc2)c2ccccc12	32.34	
O=C(O)/C=C/c1cn(Cc2cccc(F)c2)c2ccccc12	36.36	
O=C(O)CSCC(=O)Nc1nc(-c2ccc(C(F)(F)F)cc2)cs1	37.26	
O=C(O)Cc1cn(Cc2ccc(F)cc2)c2ccccc12	92.24	
CC(C)(C)c1ccc(Cn2cc(/C=C/C(=O)O)c3ccccc32)cc1	50.18	
O=C(O)CSCC(=O)Nc1nc(-c2ccc([N+](=O)[O-])cc2)cs1	43.24	
O=C(O)CCC(=O)Nc1nc(-c2ccccc2Cl)cs1	8.56	
O=C(O)/C=C/c1cn(Cc2ccccc2F)c2ccccc12	95.47	inhibition in vivo at 50 mg/kg (Mus musculus [1]): 38.5%; Activity (Mus musculus [2]): Active; Ki [3]: 33 nM; inhibition in vivo at 50 mg/kg (Mus musculus [4]): 26.7%; Activity (Mus musculus [5]): inactive; inhibition in vivo at 50 mg/kg (Mus musculus [6]): 27.1%; Activity (Mus musculus [7]): 21.18%; Activity (Mus musculus [8]): Active; Activity (Mus musculus [9]): Active; Activity (Mus musculus [10]): Active
O=C(O)CCC(=O)Nc1nc(-c2ccc3ccccc3c2)cs1	58.75	
COc1ccc2c(c1)c(/C=C/C(=O)O)cn2Cc1cccc(F)c1		inhibition (RAW264.7): inactive
Cc1sc(NC(=O)CCC(=O)O)nc1-c1ccccc1	25.23	
O=C(O)/C=C/c1cn(Cc2cccc3ccccc23)c2ccccc12	93.28	
O=C(O)CSCC(=O)Nc1nc(-c2ccc(F)cc2)cs1	18.19	
Cc1ccc2c(c1)c(/C=C/C(=O)O)cn2Cc1cccc(F)c1		inhibition (RAW264.7): inactive
O=C(O)/C=C/c1cn(Cc2ccccc2)c2ccccc12	18.17	
Cc1ccc(-c2csc(NC(=O)CCC(=O)O)n2)cc1	36.67	
O=C(O)CCC(=O)Nc1nc(-c2ccc(Cl)cc2Cl)cs1	35.15	
O=C(O)Cc1cn(Cc2cccc(F)c2)c2ccccc12		inhibition (RAW264.7): inactive
Cc1sc(NC(=O)CCC(=O)O)nc1-c1ccc(Cl)cc1	27.14	
